According to ChEMBL document CHEMBL5705905, “Pharmacological targeting of kinases MST1 and MST2 augments tissue repair and regeneration” (Sci Transl Med, 2016):
The source made the active and inactive calls. No cut-off for these calls is given here.

Legend:
[1] = molecular target: T1, Serine/threonine-protein kinase 4 (Homo sapiens, UniProt Q13043); experiment: Inhibition of Flag-tagged full-length MST1 (unknown origin) transfected in HEK293T cells assessed as MOB1a phosphorylation level incubated for 3 hrs by immunoblot analysis
T1 sequence (Q13043 whole entry): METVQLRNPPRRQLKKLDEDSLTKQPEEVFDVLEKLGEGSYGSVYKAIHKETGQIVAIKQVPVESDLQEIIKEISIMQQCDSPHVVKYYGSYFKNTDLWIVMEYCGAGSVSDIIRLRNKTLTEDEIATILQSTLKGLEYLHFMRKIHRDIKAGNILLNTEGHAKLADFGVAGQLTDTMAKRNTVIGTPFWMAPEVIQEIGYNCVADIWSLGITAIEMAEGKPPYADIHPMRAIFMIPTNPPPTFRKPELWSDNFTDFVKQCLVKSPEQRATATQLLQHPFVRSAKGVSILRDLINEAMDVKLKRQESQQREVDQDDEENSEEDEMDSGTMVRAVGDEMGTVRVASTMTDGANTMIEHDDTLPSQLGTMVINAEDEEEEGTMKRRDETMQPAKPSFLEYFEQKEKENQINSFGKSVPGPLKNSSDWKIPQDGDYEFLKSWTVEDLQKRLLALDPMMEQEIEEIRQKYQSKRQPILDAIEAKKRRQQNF

[2] = molecular target: Cyclin-dependent kinase 7 (Homo sapiens) (UniProt P50613); experiment: Inhibition of CDK7 (unknown origin) assessed as remaining activity at 1 uM by Kinome scan method relative to control
In short: (§1)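 Active-site-dependent competition-binding profiling (KINOMEscan) at 1 μM against a 468-kinase panel; compound supplied from a 10 mM DMSO stock. Read-out is ctrl% = (test signal − positive control signal)/(negative control signal − positive control signal) × 100. DMSO is the negative control (100%) and a control compound the positive control (0%). Lower ctrl% means tighter binding.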

[3] = molecular target: Cyclin-dependent kinase-like 5 (Homo sapiens) (UniProt O76039); experiment: Inhibition of CDKL5 (unknown origin) assessed as remaining activity at 1 uM by Kinome scan method relative to control; in short: as §1
[4] = molecular target: Macrophage colony-stimulating factor 1 receptor (Homo sapiens) (UniProt P07333); experiment: Inhibition of CSF1R (unknown origin) assessed as remaining activity at 1 uM by Kinome scan method relative to control; in short: as §1
[5] = molecular target: Ephrin type-A receptor 7 (Homo sapiens) (UniProt Q15375); experiment: Inhibition of EPHA7 (unknown origin) assessed as remaining activity at 1 uM by Kinome scan method relative to control
[6] = molecular target: Receptor tyrosine-protein kinase erbB-2 (Homo sapiens) (UniProt P04626); experiment: Inhibition of ERBB2 (unknown origin) assessed as remaining activity at 1 uM by Kinome scan method relative to control
[7] = molecular target: Dual specificity mitogen-activated protein kinase kinase 1 (Homo sapiens) (UniProt Q02750); experiment: Inhibition of MEK1 (unknown origin) assessed as remaining activity at 1 uM by Kinome scan method relative to control
[8] = molecular target: Cyclin-dependent kinase 17 (Homo sapiens) (UniProt Q00537); experiment: Inhibition of PCTK2 (unknown origin) assessed as remaining activity at 1 uM by Kinome scan method relative to control
[9] = molecular target: Serine/threonine-protein kinase PLK3 (Homo sapiens) (UniProt Q9H4B4); experiment: Inhibition of PLK3 (unknown origin) assessed as remaining activity at 1 uM by Kinome scan method relative to control
[10] = molecular target: Serine/threonine-protein kinase PLK4 (Homo sapiens) (UniProt O00444); experiment: Inhibition of PLK4 (unknown origin) assessed as remaining activity at 1 uM by Kinome scan method relative to control
[11] = molecular target: Serine/threonine-protein kinase SIK3 (Homo sapiens) (UniProt Q9Y2K2); experiment: Inhibition of QSK (unknown origin) assessed as remaining activity at 1 uM by Kinome scan method relative to control
[12] = molecular target: Ribosomal protein S6 kinase alpha-5 (Homo sapiens) (UniProt O75582); experiment: Inhibition of C-terminal kinase domain RPS6KA5 (unknown origin) assessed as remaining activity at 1 uM by Kinome scan method relative to control
In short: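 Active-site-dependent competition-binding (KINOMEscan) panel of 468 kinases, test compound at 1 μM (from a 10 mM DMSO stock). Read-out is ctrl% = (test signal − positive control signal)/(negative control signal − positive control signal) × 100. DMSO is the negative control (100%) and a control compound is the positive control (0%). Lower ctrl% means tighter binding.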

[13] = molecular target: Tyrosine-protein kinase JAK1 (Homo sapiens, UniProt P23458); experiment: Binding affinity to JAK1 JH2domain-pseudokinase (unknown origin) assessed as dissociation constant
[14] = molecular target: Non-receptor tyrosine-protein kinase TYK2 (Homo sapiens, UniProt P29597); experiment: Binding affinity to TYK2 JH1domain-catalytic (unknown origin) assessed as dissociation constant
[15] = molecular target: T2, Serine/threonine-protein kinase 3 (Homo sapiens, UniProt Q13188); experiment: Inhibition of MST2 (unknown origin) in presence of ATP by enzymatic assay
T2 sequence (Q13188 whole entry): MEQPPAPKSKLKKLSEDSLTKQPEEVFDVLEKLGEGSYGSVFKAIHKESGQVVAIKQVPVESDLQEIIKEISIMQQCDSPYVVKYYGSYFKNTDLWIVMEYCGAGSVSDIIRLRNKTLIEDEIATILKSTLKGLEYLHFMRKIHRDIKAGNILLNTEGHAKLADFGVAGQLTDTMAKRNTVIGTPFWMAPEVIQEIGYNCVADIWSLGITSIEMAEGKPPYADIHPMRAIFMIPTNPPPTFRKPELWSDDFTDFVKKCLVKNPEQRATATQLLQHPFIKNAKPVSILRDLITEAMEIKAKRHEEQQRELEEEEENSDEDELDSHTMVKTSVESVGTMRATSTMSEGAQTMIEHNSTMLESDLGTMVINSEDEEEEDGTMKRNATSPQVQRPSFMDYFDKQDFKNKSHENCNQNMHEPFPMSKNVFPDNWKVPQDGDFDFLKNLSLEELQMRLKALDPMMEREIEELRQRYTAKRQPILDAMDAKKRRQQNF

[16] = molecular target: Tyrosine-protein kinase ABL1 (Homo sapiens, UniProt P00519, M351T); experiment: Inhibition of phosphorylated ABL1 M351T mutant (unknown origin) in presence of ATP by enzymatic assay
[17] = molecular target: Mitogen-activated protein kinase kinase kinase 2 (Homo sapiens, UniProt Q9Y2U5); experiment: Inhibition of MAP3K2 (unknown origin) in presence of ATP by enzymatic assay
HepG2 = experiment: Inhibition of Flag-tagged MST1 D109A mutant (unknown origin) in human HepG2 cells assessed as MOB1 phosphorylation level at 3 uM by immunoblot analysis; assay type: cell-based
Mus musculus [18] = experiment: In vivo inhibition of MST1/2 in wild-type Mst1fl/fl Mst2fl/fl mouse assessed as high in CTGF mRNA level at 1 mg/kg, ip administrated daily for 7 days by RT-PCR analysis; assay type: functional, organism-based; conditions: Liver, time 7.0 day
Mus musculus [19] = experiment: Anti-colitis activity against DSS-induced mouse assessed as cancerous phenotype at 1 mg/kg, ip administrated daily for 1 week; assay type: functional, organism-based; conditions: Colon, time 1.0 weeks
In short: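 DSS given orally for 7 days. Mice received 1 mg/kg intraperitoneally daily for 1 week. Animals were followed for more than 10 months for cancerous phenotypes.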

Chain of Ephrin type-A receptor 7 (Homo sapiens) (Q15375 28-998 limits assumed): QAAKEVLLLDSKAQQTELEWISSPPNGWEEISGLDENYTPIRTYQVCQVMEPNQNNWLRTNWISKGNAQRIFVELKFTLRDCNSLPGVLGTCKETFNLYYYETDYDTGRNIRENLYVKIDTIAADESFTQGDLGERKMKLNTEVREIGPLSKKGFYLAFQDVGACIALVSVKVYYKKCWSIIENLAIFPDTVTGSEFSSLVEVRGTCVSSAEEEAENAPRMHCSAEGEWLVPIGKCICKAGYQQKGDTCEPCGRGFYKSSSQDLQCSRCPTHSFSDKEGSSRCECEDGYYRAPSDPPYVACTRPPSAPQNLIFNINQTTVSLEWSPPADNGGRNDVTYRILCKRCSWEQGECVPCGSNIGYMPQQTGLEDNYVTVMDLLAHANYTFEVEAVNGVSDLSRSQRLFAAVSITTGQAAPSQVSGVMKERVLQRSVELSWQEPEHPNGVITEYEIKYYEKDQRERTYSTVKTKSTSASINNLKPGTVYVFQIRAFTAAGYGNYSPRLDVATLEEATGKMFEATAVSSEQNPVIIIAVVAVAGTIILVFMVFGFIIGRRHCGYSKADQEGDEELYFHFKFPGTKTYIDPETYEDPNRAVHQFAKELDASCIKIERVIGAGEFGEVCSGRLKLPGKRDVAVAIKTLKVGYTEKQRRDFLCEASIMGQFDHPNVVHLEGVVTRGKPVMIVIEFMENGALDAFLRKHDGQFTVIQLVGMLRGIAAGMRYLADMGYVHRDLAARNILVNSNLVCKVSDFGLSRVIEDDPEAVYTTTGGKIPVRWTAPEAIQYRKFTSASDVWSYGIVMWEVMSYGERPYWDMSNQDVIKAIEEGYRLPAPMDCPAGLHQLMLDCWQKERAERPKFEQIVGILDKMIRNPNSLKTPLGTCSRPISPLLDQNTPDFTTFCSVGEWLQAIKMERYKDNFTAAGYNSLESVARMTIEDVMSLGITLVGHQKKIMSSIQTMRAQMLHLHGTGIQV
Chain of Non-receptor tyrosine-protein kinase TYK2 (P29597 whole entry): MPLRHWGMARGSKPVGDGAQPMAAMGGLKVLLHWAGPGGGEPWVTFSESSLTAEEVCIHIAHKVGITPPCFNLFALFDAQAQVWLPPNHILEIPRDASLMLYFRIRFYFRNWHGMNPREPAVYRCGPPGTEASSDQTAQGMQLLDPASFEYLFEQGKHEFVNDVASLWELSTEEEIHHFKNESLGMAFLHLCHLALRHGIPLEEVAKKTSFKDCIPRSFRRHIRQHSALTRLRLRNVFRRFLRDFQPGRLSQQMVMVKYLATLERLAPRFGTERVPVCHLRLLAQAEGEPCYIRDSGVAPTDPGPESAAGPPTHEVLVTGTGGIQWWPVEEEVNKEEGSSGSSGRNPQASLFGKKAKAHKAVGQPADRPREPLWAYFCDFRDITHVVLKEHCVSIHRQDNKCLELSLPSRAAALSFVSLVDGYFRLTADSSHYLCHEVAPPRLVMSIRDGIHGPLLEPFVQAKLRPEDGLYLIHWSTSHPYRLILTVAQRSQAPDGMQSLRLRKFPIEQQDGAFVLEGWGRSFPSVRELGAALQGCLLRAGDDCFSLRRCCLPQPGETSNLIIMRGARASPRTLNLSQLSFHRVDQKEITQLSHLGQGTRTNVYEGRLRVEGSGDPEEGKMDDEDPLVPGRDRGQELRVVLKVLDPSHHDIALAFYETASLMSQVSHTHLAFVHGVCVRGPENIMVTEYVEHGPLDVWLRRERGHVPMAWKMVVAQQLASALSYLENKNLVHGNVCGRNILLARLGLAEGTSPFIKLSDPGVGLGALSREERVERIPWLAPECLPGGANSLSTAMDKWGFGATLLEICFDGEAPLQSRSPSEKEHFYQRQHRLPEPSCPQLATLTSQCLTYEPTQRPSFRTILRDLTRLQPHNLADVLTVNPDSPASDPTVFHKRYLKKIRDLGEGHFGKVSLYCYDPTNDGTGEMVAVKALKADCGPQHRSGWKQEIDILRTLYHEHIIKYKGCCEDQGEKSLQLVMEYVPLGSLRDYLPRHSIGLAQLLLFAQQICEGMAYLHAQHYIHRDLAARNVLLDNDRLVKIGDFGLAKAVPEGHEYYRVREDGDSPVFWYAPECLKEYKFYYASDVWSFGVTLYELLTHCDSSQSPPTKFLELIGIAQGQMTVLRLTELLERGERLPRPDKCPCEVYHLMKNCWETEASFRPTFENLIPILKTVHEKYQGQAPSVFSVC
Chain of Serine/threonine-protein kinase PLK4 (Homo sapiens) (O00444 whole entry): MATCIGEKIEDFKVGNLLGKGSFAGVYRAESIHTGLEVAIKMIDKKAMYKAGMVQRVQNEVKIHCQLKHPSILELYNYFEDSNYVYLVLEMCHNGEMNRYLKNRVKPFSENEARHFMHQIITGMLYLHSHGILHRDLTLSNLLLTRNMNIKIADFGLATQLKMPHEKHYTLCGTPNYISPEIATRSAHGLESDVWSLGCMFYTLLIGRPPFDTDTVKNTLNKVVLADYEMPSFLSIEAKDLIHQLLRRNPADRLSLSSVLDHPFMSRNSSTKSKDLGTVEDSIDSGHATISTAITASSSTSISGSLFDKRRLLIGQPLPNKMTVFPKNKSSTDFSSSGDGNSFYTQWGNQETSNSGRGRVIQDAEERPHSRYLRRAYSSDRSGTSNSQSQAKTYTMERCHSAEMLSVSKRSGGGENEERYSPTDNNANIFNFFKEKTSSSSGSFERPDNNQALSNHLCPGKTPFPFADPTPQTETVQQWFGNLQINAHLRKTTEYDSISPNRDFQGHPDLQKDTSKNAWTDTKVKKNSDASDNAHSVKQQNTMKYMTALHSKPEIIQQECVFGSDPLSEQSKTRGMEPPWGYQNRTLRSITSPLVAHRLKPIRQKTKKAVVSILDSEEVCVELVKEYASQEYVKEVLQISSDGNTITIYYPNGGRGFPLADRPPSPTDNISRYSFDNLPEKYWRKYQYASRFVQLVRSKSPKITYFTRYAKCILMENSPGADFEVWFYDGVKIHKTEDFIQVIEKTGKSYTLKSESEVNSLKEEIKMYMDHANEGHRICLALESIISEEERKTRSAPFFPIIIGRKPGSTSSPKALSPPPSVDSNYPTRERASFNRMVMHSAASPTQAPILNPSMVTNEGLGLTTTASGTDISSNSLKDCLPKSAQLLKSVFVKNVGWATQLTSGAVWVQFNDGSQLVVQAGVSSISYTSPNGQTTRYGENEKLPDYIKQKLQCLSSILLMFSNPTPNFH
Chain of Cyclin-dependent kinase-like 5 (Homo sapiens) (O76039 whole entry): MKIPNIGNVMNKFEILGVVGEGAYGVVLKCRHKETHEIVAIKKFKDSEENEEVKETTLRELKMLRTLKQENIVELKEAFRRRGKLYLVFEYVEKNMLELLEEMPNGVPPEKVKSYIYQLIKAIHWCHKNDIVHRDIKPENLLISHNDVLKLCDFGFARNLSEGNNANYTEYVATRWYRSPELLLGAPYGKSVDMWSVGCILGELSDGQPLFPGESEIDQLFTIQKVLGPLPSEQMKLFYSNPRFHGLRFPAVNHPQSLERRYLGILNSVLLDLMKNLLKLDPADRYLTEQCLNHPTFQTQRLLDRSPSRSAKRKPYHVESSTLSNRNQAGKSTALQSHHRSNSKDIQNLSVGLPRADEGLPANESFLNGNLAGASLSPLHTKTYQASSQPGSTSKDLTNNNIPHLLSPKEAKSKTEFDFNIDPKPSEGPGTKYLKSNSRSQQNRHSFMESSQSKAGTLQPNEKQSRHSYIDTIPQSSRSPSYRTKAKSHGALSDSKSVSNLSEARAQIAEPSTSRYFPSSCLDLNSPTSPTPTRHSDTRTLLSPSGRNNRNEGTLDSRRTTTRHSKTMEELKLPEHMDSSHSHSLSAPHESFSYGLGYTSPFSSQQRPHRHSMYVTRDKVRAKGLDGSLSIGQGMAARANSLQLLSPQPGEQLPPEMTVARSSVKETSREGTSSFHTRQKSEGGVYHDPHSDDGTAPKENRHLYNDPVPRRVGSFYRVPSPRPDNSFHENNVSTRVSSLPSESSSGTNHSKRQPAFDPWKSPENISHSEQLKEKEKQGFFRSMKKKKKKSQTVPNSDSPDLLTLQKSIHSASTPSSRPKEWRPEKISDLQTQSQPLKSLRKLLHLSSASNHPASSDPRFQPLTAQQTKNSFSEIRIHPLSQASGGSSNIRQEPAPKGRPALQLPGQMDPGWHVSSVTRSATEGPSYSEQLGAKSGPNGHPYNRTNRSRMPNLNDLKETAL
Chain of Dual specificity mitogen-activated protein kinase kinase 1 (Homo sapiens) (Q02750 whole entry): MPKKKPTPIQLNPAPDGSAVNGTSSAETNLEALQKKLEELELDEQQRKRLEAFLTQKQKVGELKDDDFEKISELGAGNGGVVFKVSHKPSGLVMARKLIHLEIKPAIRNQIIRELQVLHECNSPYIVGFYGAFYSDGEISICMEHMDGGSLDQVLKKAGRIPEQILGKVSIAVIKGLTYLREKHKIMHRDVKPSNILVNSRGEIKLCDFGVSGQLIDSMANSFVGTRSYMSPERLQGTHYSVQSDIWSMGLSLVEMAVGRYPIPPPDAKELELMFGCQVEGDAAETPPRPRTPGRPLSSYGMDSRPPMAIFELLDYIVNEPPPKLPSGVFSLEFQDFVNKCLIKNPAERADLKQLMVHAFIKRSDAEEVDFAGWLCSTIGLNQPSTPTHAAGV
Chain of Mitogen-activated protein kinase kinase kinase 2 (Q9Y2U5 whole entry): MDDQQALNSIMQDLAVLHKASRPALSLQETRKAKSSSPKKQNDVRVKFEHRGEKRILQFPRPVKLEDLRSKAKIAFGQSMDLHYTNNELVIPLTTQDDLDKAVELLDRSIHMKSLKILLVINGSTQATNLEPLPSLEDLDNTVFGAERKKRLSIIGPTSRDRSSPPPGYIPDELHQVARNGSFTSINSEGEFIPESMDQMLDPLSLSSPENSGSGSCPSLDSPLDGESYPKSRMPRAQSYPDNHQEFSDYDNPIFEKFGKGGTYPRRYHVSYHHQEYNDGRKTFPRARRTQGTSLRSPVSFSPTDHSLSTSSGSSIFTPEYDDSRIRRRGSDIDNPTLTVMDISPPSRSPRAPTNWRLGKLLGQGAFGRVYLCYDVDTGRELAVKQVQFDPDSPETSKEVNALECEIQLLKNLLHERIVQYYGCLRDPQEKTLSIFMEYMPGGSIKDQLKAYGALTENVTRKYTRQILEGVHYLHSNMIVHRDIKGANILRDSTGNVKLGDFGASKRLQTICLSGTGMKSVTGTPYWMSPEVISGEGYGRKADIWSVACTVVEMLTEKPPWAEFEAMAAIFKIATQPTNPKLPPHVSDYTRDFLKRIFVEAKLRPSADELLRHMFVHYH

CN1C(=O)c2sccc2N(C)c2nc(Nc3ccc(S(N)(=O)=O)cc3)ncc21
IC50 [1]: 71.1 nM
Activity [2]: 60%
Activity [3]: 85%
Activity [4]: 86%
Activity [5]: 98%
Activity [6]: 100%
Activity [7]: 91%
Activity [8]: 86%
Activity [9]: 99%
Activity [10]: 14%
Activity [11]: 87%
Activity [12]: 81%
Kd [13]: 22 nM
Kd [14]: 5 nM
IC50 [15]: 18.2 nM
IC50 [16]: 17.6 nM
IC50 [17]: 79.6 nM
inhibition (HepG2): Active
inhibition (Mus musculus [18]): Active
Activity (Mus musculus [19]): Active
